# According to ChEMBL document CHEMBL4765365, “Design, synthesis and antitumour evaluation of pyrrolo[1,2-f]-phenanthridine and dibenzo[f,h]pyrrolo[1,2-b]isoquinoline derivatives” (Eur J Med Chem, 2020):
# Activity calls are given as the source filed them. The calls are words filed in the database; no cut-off is given here.
# Experiments:
# HCT-116 [1] = assay: Cytotoxicity against human HCT-116 cells assessed as reduction in cell viability incubated for 72 hrs by XTT assay; assay type: functional, cell-based; conditions: HCT-116, 72 h
# NCI-H1650 = assay: Cytotoxicity against human NCI-H1650 cells assessed as reduction in cell viability incubated for 72 hrs by XTT assay; assay type: functional, cell-based; conditions: NCI-H1650, 72 h
# HCT-116 [2] = assay: Induction of cell cycle arrest in human HCT-116 cells assessed as G2/M phase at 0.375 uM incubated for 12 hrs by PI staining based flow cytometry analysis (reference value: 21.7 +/- 1.9 %); assay type: functional
# HCT-116 [3] = assay: Induction of cell cycle arrest in human HCT-116 cells assessed as G2/M phase at 0.375 uM incubated for 24 hrs by PI staining based flow cytometry analysis (reference value: 9.3 +/- 0.8 %); assay type: functional
# HCT-116 [4] = assay: Induction of cell cycle arrest in human HCT-116 cells assessed as S phase at 0.375 uM incubated for 36 hrs by PI staining based flow cytometry analysis (reference value: 7.9 +/- 3.7 %); assay type: functional
# HCT-116 [5] = assay: Induction of cell cycle arrest in human HCT-116 cells assessed as S phase at 0.75 uM measured at 0 hrs by PI staining based flow cytometry analysis (reference value: 12.4 +/- 6.2 %); assay type: functional
# HCT-116 [6] = assay: Induction of cell cycle arrest in human HCT-116 cells assessed as G0 phase at 0.75 uM incubated for 12 hrs by PI staining based flow cytometry analysis (reference value: 2.2 +/- 1.7 %); assay type: functional
# HCT-116 [7] = assay: Induction of cell cycle arrest in human HCT-116 cells assessed as S phase at 0.75 uM incubated for 12 hrs by PI staining based flow cytometry analysis (reference value: 15.5 +/- 0.2 %); assay type: functional
# HCT-116 [8] = assay: Induction of cell cycle arrest in human HCT-116 cells assessed as G2/M phase at 0.75 uM incubated for 12 hrs by PI staining based flow cytometry analysis (reference value: 21.7 +/- 1.9 %); assay type: functional
# HCT-116 [9] = assay: Induction of cell cycle arrest in human HCT-116 cells assessed as G2/M phase at 0.75 uM incubated for 24 hrs by PI staining based flow cytometry analysis (reference value: 9.3 +/- 0.8 %); assay type: functional
# HCT-116 [10] = assay: Induction of cell cycle arrest in human HCT-116 cells assessed as G1 phase at 0.75 uM incubated for 36 hrs by PI staining based flow cytometry analysis (reference value: 57.4 +/- 1.3 %); assay type: functional
# HCT-116 [11] = assay: Induction of cell cycle arrest in human HCT-116 cells assessed as G1 phase at 1.5 uM incubated for 24 hrs by PI staining based flow cytometry analysis (reference value: 55 +/- 9.8 %); assay type: functional
# HCT-116 [12] = assay: Induction of cell cycle arrest in human HCT-116 cells assessed as G2/M phase at 1.5 uM incubated for 36 hrs by PI staining based flow cytometry analysis (reference value: 23.6 +/- 1 %); assay type: functional
# NCI-H460 [13] = assay: Induction of cell cycle arrest in human NCI-H460 cells assessed as G0 phase at 0.75 uM measured at 0 hrs by PI staining based flow cytometry analysis (reference value: 1.3 +/- 0.9 %); assay type: functional
# NCI-H460 [14] = assay: Induction of cell cycle arrest in human NCI-H460 cells assessed as G1 phase at 0.75 uM incubated for 12 hrs by PI staining based flow cytometry analysis (reference value: 66 +/- 10 %); assay type: functional
# NCI-H460 [15] = assay: Induction of cell cycle arrest in human NCI-H460 cells assessed as S phase at 0.75 uM incubated for 12 hrs by PI staining based flow cytometry analysis (reference value: 11.2 +/- 4.3 %); assay type: functional
# NCI-H460 [16] = assay: Induction of cell cycle arrest in human NCI-H460 cells assessed as G0 phase at 0.75 uM incubated for 24 hrs by PI staining based flow cytometry analysis (reference value: 1.6 +/- 0.6 %); assay type: functional
# NCI-H460 [17] = assay: Induction of cell cycle arrest in human NCI-H460 cells assessed as G0 phase at 0.75 uM incubated for 36 hrs by PI staining based flow cytometry analysis (reference value: 2.8 +/- 0.7 %); assay type: functional
# NCI-H460 [18] = assay: Induction of cell cycle arrest in human NCI-H460 cells assessed as G1 phase at 0.75 uM incubated for 36 hrs by PI staining based flow cytometry analysis (reference value: 57.9 +/- 3.6 %); assay type: functional
# NCI-H460 [19] = assay: Induction of cell cycle arrest in human NCI-H460 cells assessed as G1 phase at 1.5 uM measured at 0 hrs by PI staining based flow cytometry analysis (reference value: 53.4 +/- 4.8 %); assay type: functional
# NCI-H460 [20] = assay: Induction of cell cycle arrest in human NCI-H460 cells assessed as S phase at 1.5 uM incubated for 12 hrs by PI staining based flow cytometry analysis (reference value: 11.2 +/- 4.3 %); assay type: functional
# NCI-H460 [21] = assay: Induction of cell cycle arrest in human NCI-H460 cells assessed as G0 phase at 1.5 uM incubated for 24 hrs by PI staining based flow cytometry analysis (reference value: 1.6 +/- 0.6 %); assay type: functional
# NCI-H460 [22] = assay: Induction of cell cycle arrest in human NCI-H460 cells assessed as G1 phase at 1.5 uM incubated for 24 hrs by PI staining based flow cytometry analysis (reference value: 56.8 +/- 7.6 %); assay type: functional
# NCI-H460 [23] = assay: Induction of cell cycle arrest in human NCI-H460 cells assessed as G2/M phase at 1.5 uM incubated for 36 hrs by PI staining based flow cytometry analysis (reference value: 25 +/- 1.2 %); assay type: functional
# NCI-H460 [24] = assay: Induction of cell cycle arrest in human NCI-H460 cells assessed as G1 phase at 3 uM incubated for 12 hrs by PI staining based flow cytometry analysis (reference value: 66 +/- 10 %); assay type: functional
# NCI-H460 [25] = assay: Induction of cell cycle arrest in human NCI-H460 cells assessed as S phase at 3 uM incubated for 12 hrs by PI staining based flow cytometry analysis (reference value: 11.2 +/- 4.3 %); assay type: functional
# NCI-H460 [26] = assay: Induction of cell cycle arrest in human NCI-H460 cells assessed as G0 phase at 3 uM incubated for 36 hrs by PI staining based flow cytometry analysis (reference value: 2.8 +/- 0.7 %); assay type: functional
# NCI-H460 [27] = assay: Induction of apoptosis in human NCI-H460 cells assessed as viable cells at 3 uM incubated for 48 hrs by annexin V-FITC and PI staining based flow cytometry analysis (reference value: 90.1 %); assay type: functional; conditions: read-out: Activity
# NCI-H460 [28] = assay: Induction of apoptosis in human NCI-H460 cells assessed as early apoptotic cells at 6 uM incubated for 48 hrs by annexin V-FITC and PI staining based flow cytometry analysis (reference value: 2 %); assay type: functional
# [29] = Toxicity in nude mouse xenografted with human HCT-116 cells assessed as reduction in body weight at 30 mg/kg, iv administered for 5 days and repeated cycle for 2 days interval and measured on day 24; assay type: organism-based; conditions: in vivo, 576 h, time 24 day
# Outline: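 Nude mice carried human HCT116 colorectal xenografts. Dosing was i.v. at 30 mg/kg once daily for five days (QD×5), and this cycle was given twice with a 2-day gap. Body weight was tracked against vehicle-treated mice, with tumour assessment at day 24.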
# dsDNA = assay: Induction of pBR322 DNA interstand crosslink at 1 to 20 uM incubated for 2 hrs by agarose gel electrophoresis assay; conditions: dose 1-20 µM
compound,measurement,setting,value
OCc1cn2c3ccccc3c3ccccc3c2c1CO,IC50,HCT-116 [1],1120 nM
same,IC50,NCI-H1650,3730 nM
same,Activity,HCT-116 [2],23.2%
same,Activity,HCT-116 [3],17.8%
same,Activity,HCT-116 [4],8.2%
same,Activity,HCT-116 [5],12.6%
same,Activity,HCT-116 [6],1.7%
same,Activity,HCT-116 [7],16.9%
same,Activity,HCT-116 [8],23.2%
same,Activity,HCT-116 [9],25.6%
same,Activity,HCT-116 [10],65.1%
same,Activity,HCT-116 [11],54.5%
same,Activity,HCT-116 [12],20.7%
same,Activity,NCI-H460 [13],1.8%
same,Activity,NCI-H460 [14],53%
same,Activity,NCI-H460 [15],14.2%
same,Activity,NCI-H460 [16],1.8%
same,Activity,NCI-H460 [17],1.9%
same,Activity,NCI-H460 [18],67.8%
same,Activity,NCI-H460 [19],55.5%
same,Activity,NCI-H460 [20],16.3%
same,Activity,NCI-H460 [21],2.8%
same,Activity,NCI-H460 [22],56.3%
same,Activity,NCI-H460 [23],17.5%
same,Activity,NCI-H460 [24],53.3%
same,Activity,NCI-H460 [25],17.3%
same,Activity,NCI-H460 [26],8.7%
same,viability at 3 µM,NCI-H460 [27],36.2%
same,Activity,NCI-H460 [28],29.2%
same,Activity,[29],Non-Toxic
same,Activity,dsDNA,Active
